In PMC4012894 (Journal of the American Chemical Society, 2014):

Assays:
PikCD50N-RhFRED [1] = biological target: T1, PikCD50N-RhFRED (Streptomyces venezuelae, UniProt O87605, D50N); assay: Spectroscopic equilibrium substrate binding assay, PikCD50N-RhFRED
T1 sequence (O87605 1-416 D50N): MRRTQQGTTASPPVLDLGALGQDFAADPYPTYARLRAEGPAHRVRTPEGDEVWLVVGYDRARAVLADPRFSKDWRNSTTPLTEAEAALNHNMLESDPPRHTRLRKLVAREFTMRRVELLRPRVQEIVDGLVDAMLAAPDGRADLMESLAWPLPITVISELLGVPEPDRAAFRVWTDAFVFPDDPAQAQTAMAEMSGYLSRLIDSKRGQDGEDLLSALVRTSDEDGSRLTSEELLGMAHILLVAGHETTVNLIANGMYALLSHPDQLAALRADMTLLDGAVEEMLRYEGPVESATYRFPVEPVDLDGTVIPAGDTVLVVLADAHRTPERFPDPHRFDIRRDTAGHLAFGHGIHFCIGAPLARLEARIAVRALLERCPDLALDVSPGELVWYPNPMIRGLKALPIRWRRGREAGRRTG
T1 sequence (Q8KU27 445-773 partner): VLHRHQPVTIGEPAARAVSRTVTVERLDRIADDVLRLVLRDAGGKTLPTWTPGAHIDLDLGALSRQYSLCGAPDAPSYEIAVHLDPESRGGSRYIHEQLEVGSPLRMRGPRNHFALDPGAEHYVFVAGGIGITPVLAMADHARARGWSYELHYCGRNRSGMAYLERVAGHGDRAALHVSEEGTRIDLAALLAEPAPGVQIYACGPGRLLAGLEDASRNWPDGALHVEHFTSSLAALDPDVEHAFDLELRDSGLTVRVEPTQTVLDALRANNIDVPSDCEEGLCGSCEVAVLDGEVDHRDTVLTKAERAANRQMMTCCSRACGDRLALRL

PikCD50NH238A = biological target: T2, PikCD50NH238A (Streptomyces venezuelae, UniProt O87605, D50N/H238A); assay: Spectroscopic equilibrium substrate binding assay, PikCD50NH238A mutant
T2 sequence (O87605 1-416 D50N/H238A): T1 sequence (O87605 1-416 D50N)
T2 sequence (Q8KU27 445-773 partner): T1 sequence (Q8KU27 445-773 partner)

PikCD50N/H238A-RhFRED = assay: Total turnover number; format: biochemical; conditions: PikCD50N/H238A-RhFRED double mutant
Outline: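 Double mutant made by adding H238A to the PikCD50N-RhFRED fusion, to probe the H238 H-bond to the anchoring-group carbonyl. TTN is expressed relative to moles of enzyme.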

PikCD50N-RhFRED [2] = biological target: T1, PikCD50N-RhFRED; assay: PikCD50N-RhFRED analytical-scale enzymatic reactions; format: biochemical; conditions: for preferred site of hydroxylation (regioselectivity in words): PikCD50N-RhFRED; for hydroxylation by PikCD50N-RhFRED (result in words): 0.5 mol % enzyme (5 μM enzyme, 1 mM substrate)

| Structure (SMILES) | Kd (PikCD50N-RhFRED [1]) | Kd (PikCD50NH238A) | TTN D50NH238A (PikCD50N/H238A-RhFRED) | preferred site of hydroxylation (regioselectivity in words) (PikCD50N-RhFRED [2]) | hydroxylation by PikCD50N-RhFRED (result in words) (PikCD50N-RhFRED [2]) |
| --- | --- | --- | --- | --- | --- |
| CC[C@H]1OC(=O)[C@H](C)[C@@H](OC(=O)CCN(C)C)[C@@H](C)C[C@@H](C)C(=O)/C=C/[C@H]1C [8b] | 81 ± 15 µM | 161 ± 25 µM | 870 ± 38 | – | – |
| CC[C@H]1OC(=O)[C@H](C)[C@@H](OC(=O)[C@H]2CCCN2C)[C@@H](C)C[C@@H](C)C(=O)/C=C/[C@H]1C [12a] | 47 ± 3 µM | 19 ± 1.3 µM | 542 ± 30 | preferential C-10 hydroxylation | – |
| CC[C@H]1OC(=O)[C@H](C)[C@@H](OC(=O)[C@@H]2CCCN2C)[C@@H](C)C[C@@H](C)C(=O)/C=C/[C@H]1C [12b] | 28 ± 5.4 µM | 21 ± 0.7 µM | 538 ± 20 | preferential C-10 hydroxylation | – |
| CC[C@H]1OC(=O)[C@H](C)[C@@H](OC(=O)c2ccc(CN(C)C)cc2)[C@@H](C)C[C@@H](C)C(=O)/C=C/[C@H]1C [16a] | – | – | 816 ± 33 | highly regioselective allylic hydroxylation at C-10 | converted to monohydroxylated products |
| CC[C@H]1OC(=O)[C@H](C)[C@@H](OC(=O)c2cccc(CN(C)C)c2)[C@@H](C)C[C@@H](C)C(=O)/C=C/[C@H]1C [16b] | – | – | 922 ± 35 | highly regioselective allylic hydroxylation at C-10 | converted to monohydroxylated products |
| CC[C@H]1OC(=O)[C@H](C)[C@@H](OC(=O)CCCN(C)C)[C@@H](C)C[C@@H](C)C(=O)/C=C/[C@H]1C [compound 10] | 123 ± 14 µM | 168 ± 19 µM | 853 ± 38 | – | – |
| CC[C@H]1OC(=O)[C@H](C)[C@@H](OC(=O)c2ccccc2CN(C)C)[C@@H](C)C[C@@H](C)C(=O)/C=C/[C@H]1C [compound 14] | – | – | 491 ± 26 | favor C-12 hydroxylation | converted to monohydroxylated products |
